Assay results from PubChem BioAssay AID504414 (Broad Institute, 2011).
Hit rate of the full screen: of about 330,000 compounds, about 55 (0.02%) were called active. This is one part of a sample in which actives are shown more often than they occur.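 Rule for the calls: active = highest replicate inhibition of at least 40%; inactive = the rest.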

Each molecule was assayed against Golgi-associated PDZ and coiled-coil motif-containing protein (Homo sapiens) (UniProt Q9HD26) (assay: disruption of CAL PDZ-reporter peptide interaction – biochemical, fluorescence polarization, Cer-tagged CAL PDZ, HTS, primary screen (AID 504414;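 note: plate controls were DMSO neutral control wells for no effect and unlabeled competitor peptide control wells for full effect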)). Conditions: purified CAL PDZ, TMR-peptide fluorescence polarization, 1 h; at 20 µM; stronger effect = higher value.
In short: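 Test system: tagged CAL PDZ domain / Buffer or medium: sodium phosphate/NaCl buffer pH 7.4 with TCEP, IgG, Thesit / Reagent: TMR-labelled reporter peptide T*-PRC34 bound in PDZ groove / Compound dosing: single point, 20 µM / Schedule: 1 h incubation at room temperature before polarization reading / Technique: fluorescence polarization (mP) / Benchmarks: unlabelled peptide, DMSO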

inhibition, inactive:
CN(C)S(=O)(=O)Oc1ccccc1C(=O)Nc1ccccc1Cl -2.53%
CCC1([N+](=O)[O-])COC(c2ccc(C)cc2)OC1 (centres undefined) -0.14%
O=C(COc1coc(CN2CCN(c3ccccc3)CC2)cc1=O)N1CCc2ccccc21 -0.986%
CCOc1ccc(OCC(=O)OC(C)C(=O)NC2CCCCC2C)cc1 (centres undefined) -1.17%
CC(=O)CCS(=O)(=O)c1ccc(C)c(C)c1 0.503%
CN(CCc1cn[nH]c1)C(=O)CC1C(=O)NCCN1Cc1cccc(Oc2ccccc2)c1 (centres undefined) 0.0148%
Cn1c(=O)c2c(nc(N3CCOCC3)n2CCNC2=NCCC2)n(C)c1=O 0.616%
CC(C(=O)N(C)CC(=O)Nc1ccccc1C(F)(F)F)N1C(=O)c2ccccc2C1=O (centres undefined) -0.0605%
CCOC(=O)C1Cn2c(nc3c(c2=O)C(C)(CC)Cc2ccccc2-3)S1 (centres undefined) -2.98%
CC(=O)Nc1ccc(-c2cn3cccnc3n2)cc1 -1.06%
CN(CC(O)COc1ccc(S(=O)(=O)N2CCOCC2)cc1Cl)C1CCCCC1 (centres undefined) -0.337%
COC(C(=O)Nc1ccc(S(=O)(=O)Nc2ccc(C)c(C)c2)cc1)c1ccccc1 (centres undefined) -3.38%
CC1CCCN(S(=O)(=O)c2ccc(-c3ccc(=O)[nH]n3)o2)C1 (centres undefined) -2.4%
O=C(NCCCN1CCCC1=O)c1cccc(S(=O)(=O)NCc2ccccc2)c1 -2.23%
COc1ccccc1C1C(C(N)=O)=C(C)Nc2nc(CCCO)nn21 (centres undefined) -0.498%
CCOC(=O)C(C)n1cnc2scc(-c3ccc(C)c(C)c3)c2c1=O (centres undefined) -1.15%
COc1ccc(/C=C/C(=O)NC(=S)N2CCCC(C(N)=O)C2)cc1 (centres undefined) -0.891%
Cc1ccc(S(=O)(=O)N2CCN(C)CC2)cc1C(=O)NC1CCCCC1 -0.886%
Cc1cc(C)c(C#N)c(Nc2cccc(Br)c2)n1 -0.811%
COC(=O)c1cc(C(=O)N(Cc2ccccc2)c2ccccn2)cc([N+](=O)[O-])c1 -1.95%
C#CCN1CC(C)/C(=N/O)CC1C (centres undefined) -0.192%
CCc1c(Nc2ccccc2Cl)nc(N)[nH]c1=O 0.824%
CC(C)(C)c1cc(=O)n2c(nc3ccccc32)[nH]1 -2.22%
CCn1c(SCCC(C)C)nnc1-c1c[nH]c2ccccc12 0.439%
